Data on eight compounds can be found in BindingDB's records for doi:10.1016/j.bmcl.2012.02.015 (Glaxosmithkline, 2012).

SMILES strings stand for the structures.

The target of the experiment is Muscarinic acetylcholine receptor M3 (Homo sapiens, UniProt P20309). Nature of the experiment: Antagonist potency at human muscarinic acetylcholine M3 receptor expressed in CHO cells assessed as inhibition of Ach-induced calcium mobilization by FLIPR analysis relative to control. In outline: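 Human M3 receptor in CHO cells, ACh-stimulated calcium mobilization by FLIPR. pA2 derived from the ratio of the ACh EC50 with and without antagonist. Run only where the IC50 was below 10 nM. Values above 11 could not be determined accurately.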
Muscarinic acetylcholine receptor M3, sequence (P20309 whole entry): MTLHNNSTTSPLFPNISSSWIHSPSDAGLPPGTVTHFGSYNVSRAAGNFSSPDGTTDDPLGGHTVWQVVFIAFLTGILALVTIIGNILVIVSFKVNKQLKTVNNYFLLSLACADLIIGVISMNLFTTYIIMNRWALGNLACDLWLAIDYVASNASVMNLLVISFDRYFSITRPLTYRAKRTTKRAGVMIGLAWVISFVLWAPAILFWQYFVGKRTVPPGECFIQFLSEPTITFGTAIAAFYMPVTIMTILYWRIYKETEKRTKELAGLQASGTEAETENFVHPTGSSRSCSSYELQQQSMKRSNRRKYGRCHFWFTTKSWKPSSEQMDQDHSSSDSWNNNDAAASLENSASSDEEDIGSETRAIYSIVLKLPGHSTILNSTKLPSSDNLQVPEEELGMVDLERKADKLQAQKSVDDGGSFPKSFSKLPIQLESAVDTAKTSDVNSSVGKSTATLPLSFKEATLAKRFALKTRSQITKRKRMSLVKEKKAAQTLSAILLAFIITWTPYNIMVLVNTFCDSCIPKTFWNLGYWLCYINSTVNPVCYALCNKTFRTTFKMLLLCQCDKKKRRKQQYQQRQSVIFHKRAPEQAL
Background: A change in cytosolic calcium serves as a functional read-out for many receptors and channels.
The term Kd denotes the free concentration of one partner at which half of the binding sites on the other are occupied at equilibrium, for simple one-to-one binding. For `CCC[N+]1(C)C2CCC1CC(CC(C#N)(c1ccccc1)c1ccccc1)C2` (stereo not drawn), the Kd amounted to 0.0501 nM.

Consider `COCCOCC[N+]1(C)C2CCC1CC(CC(C#N)(c1ccccc1)c1ccccc1)C2` (stereo not drawn), for which the equilibrium dissociation constant (Kd) was 0.631 nM.

For `C[N+]1(CC2CC2)C2CCC1CC(CC(C#N)(c1ccccc1)c1ccccc1)C2` (stereo not drawn), the Kd was 0.0501 nM.

In the case of `CC[N+]1(C)C2CCC1CC(CC(C#N)(c1ccccc1)c1ccccc1)C2` (stereo not drawn), the equilibrium dissociation constant (Kd) was found to be 0.0501 nM.

As for `C[N+]1(CCO)C2CCC1CC(CC(C#N)(c1ccccc1)c1ccccc1)C2` (stereo not drawn), the dissociation constant (Kd) is 0.158 nM.

Turning to `C=CC[N+]1(C)C2CCC1CC(CC(C#N)(c1ccccc1)c1ccccc1)C2` (stereo not drawn), the Kd is 1.26 nM.

For `COCC[N+]1(C)C2CCC1CC(CC(C#N)(c1ccccc1)c1ccccc1)C2` (stereo not drawn), the Kd stood at 0.501 nM.

For the compound `C[N+]1(CCCC#N)C2CCC1CC(CC(C#N)(c1ccccc1)c1ccccc1)C2` (stereo not drawn), the Kd was determined as 0.158 nM.
